We go through four compounds from ChEMBL document CHEMBL1629528 (J Med Chem, 2010).

Data set [1] is described as follows: AUC (0 to infinity) in Sprague-Dawley rat at 1 mg/kg, po after 24 hrs. As to conditions: plasma. It counts as ADME, organism-based. Also on record: time infinity, dose 1 mg/kg, route oral. In short, it runs like this:
(§1)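 Male Sprague-Dawley rats dosed po at 1 mg/kg (10 mL/kg, 1% DMSO in aqueous 0.5% methocel), n=3, as a cassette with other compounds; blood sampled at intervals up to 24 h and analysed by protein precipitation then LC-MS/MS.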

Data set [2] can be described thus: Solubility of the compound in simulated gastric fluid at pH 1.2 at 25 degC. It counts as physicochemical.
Data set [3] is described as follows: Clearance in Sprague-Dawley rat at 0.5 mg/kg, iv after 24 hrs. The following applies: in vivo. It counts as ADME, organism-based. Also on record: dose 0.5 mg/kg, route intravenous. In short, it runs like this:
(§2)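 Male Sprague-Dawley rats given 0.5 mg/kg iv (2 mL/kg, 2.5% DMSO in glucosate solution), n=3, cassette dosing; blood collected at intervals up to 24 h, protein precipitation and LC-MS/MS quantification.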

The nature of data set [4]: Solubility of the compound in water. The format is physicochemical. The essentials: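 Measured on the dihydrochloride salt form, dissolved in water.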
Data set [5] in a line: Ratio of drug level in brain to blood in Sprague-Dawley rat after 1 hr. It counts as ADME, tissue-based. The following applies: read-out: BBR. The essentials:
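Male Sprague-Dawley rats dosed iv at 0.5 mg/kg (2.5% DMSO in glucosate), n=3, as a cassette. At 1 h, CO2 anaesthesia, blood taken by heart puncture and brain removed. Both matrices analysed by protein precipitation and LC-MS/MS.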

A short description of data set [6]: Oral bioavailability in Sprague-Dawley rat at 1 mg/kg, po after 24 hrs. It counts as ADME, organism-based. The following applies: in vivo. In short, it runs like this:
as §1

A short description of data set [7]: Cmax in Sprague-Dawley rat at 1 mg/kg, po after 24 hrs. The format is ADME, organism-based. Further details: dose 1 mg/kg, route oral. The following applies: in vivo. The essentials:
as §1

Data set [8] is described as follows: Half life in Sprague-Dawley rat at 0.5 mg/kg, iv after 24 hrs. The format is ADME, organism-based. Also on record: dose 0.5 mg/kg, route intravenous. As to conditions: in vivo. The essentials: as §2
Data set [9] is described as follows: Solubility of the compound in fed state simulated intestinal fluid at pH 5.5 at 25 degC. The format is physicochemical. In short, it runs like this: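 Solubility determined at 25 °C in fed state simulated intestinal fluid at pH 5.5.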
A further data set relates to Rattus norvegicus. In words: Inhibition of 8-OH-DPAT-induced hyperlocomotory activity in Sprague-Dawley rat administered orally 60 mins before 8-OH-DPATchallenge. The format is functional. The following applies: po. The essentials:
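Male Sprague-Dawley rats (250–350 g) dosed orally (5 mL/kg) at 0.03, 0.1 or 0.3 mg/kg or vehicle, 60 min before sc 8-OH-DPAT 0.2 mg/kg (2 mL/kg). Total distance travelled recorded by infrared sensors over 30 min immediately after; 8–9 rats per group.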

For another data set, the target named is Cytochrome P450 2C9 (Homo sapiens, UniProt P11712). In words: Inhibition of human recombinant CYP2C9.
Data set [10] deals with Alpha-1B adrenergic receptor (Rattus norvegicus, UniProt P15823). In words: Inhibition of rat adrenergic Alpha-1B receptor.
Data set [11] has as its target T1, Cytochrome P450 3A4 (Homo sapiens, UniProt P08684). In words: Inhibition of CYP3A4 in human liver microsomes using nifedipine as probe.
Data set [12] concerns the target T1, Cytochrome P450 3A4. Briefly: Inhibition of CYP3A4 in human liver microsomes using midazolam as probe. On the technique in general: Liver microsomes are a subcellular fraction often used to study metabolism.
In data set [13] the target is 5-hydroxytryptamine receptor 6 (Homo sapiens, UniProt P50406). Briefly: Binding affinity to human recombinant 5-HT6 receptor by radioligand displacement assay. (In general: In a radioligand displacement assay an active substance lowers the binding of a labelled ligand.)
The target in data set [14] is T2, 5-hydroxytryptamine receptor 2C (Homo sapiens, UniProt P28335).
T2 sequence (P28335 whole entry): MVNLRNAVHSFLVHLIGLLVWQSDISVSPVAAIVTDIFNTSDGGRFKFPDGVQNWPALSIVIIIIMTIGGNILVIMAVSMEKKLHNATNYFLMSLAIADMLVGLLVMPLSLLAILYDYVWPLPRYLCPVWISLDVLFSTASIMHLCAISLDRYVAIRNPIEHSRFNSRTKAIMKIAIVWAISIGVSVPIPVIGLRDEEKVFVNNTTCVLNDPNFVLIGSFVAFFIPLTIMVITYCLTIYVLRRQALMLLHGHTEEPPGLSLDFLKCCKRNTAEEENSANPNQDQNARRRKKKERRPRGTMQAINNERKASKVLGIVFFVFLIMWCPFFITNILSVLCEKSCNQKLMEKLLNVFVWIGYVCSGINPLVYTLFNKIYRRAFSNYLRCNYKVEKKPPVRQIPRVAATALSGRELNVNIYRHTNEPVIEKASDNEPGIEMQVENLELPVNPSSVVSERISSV
Briefly: Binding affinity to human recombinant 5-HT2C receptor by radioligand displacement assay.

The nature of data set [15]: Protein binding in rat plasma at 1 ug/mL by equilibrium dialysis method. A general note: In equilibrium dialysis only unbound substance equilibrates across the membrane.
Data set [16] has as its target T1, Cytochrome P450 3A4. Briefly: Inhibition of human recombinant CYP3A4.
Data set [17] deals with Alpha-1A adrenergic receptor (Rattus norvegicus, UniProt P43140). In words: Inhibition of rat adrenergic alpha1A receptor.
The target in the next data set is Cytochrome P450 1A2 (Homo sapiens, UniProt P05177). In words: Inhibition of human recombinant CYP1A2.
A short description of data set [18]: Plasma protein binding in human at 1 ug/mL by equilibrium dialysis method.
A short description of data set [19]: Plasma protein binding in dog at 1 ug/mL by equilibrium dialysis method.
In data set [20] the target is Voltage-gated inwardly rectifying potassium channel KCNH2 (Homo sapiens, UniProt Q12809). Briefly: Displacement of [3H]dofetilide from human ERG by SPA.
The target of a further data set is Cytochrome P450 2C19 (Homo sapiens, UniProt P33261). Briefly: Inhibition of human recombinant CYP219.
Data set [21] addresses T1, Cytochrome P450 3A4. Briefly: Inhibition of CYP3A4 in human liver microsomes using atorvastatin as probe.
The target in a further data set is Cytochrome P450 2D6 (Homo sapiens, UniProt P10635). In words: Inhibition of human recombinant CYP2D6.
A short description of data set [22]: Clearance in cynomolgus monkey at 1 mg/kg, iv. The following applies: in vivo.
Data set [23] can be described thus: Half life in dog at 0.5 mg/kg, iv. The following applies: in vivo.
A short description of data set [24]: in vivo. As to conditions: dog, plasma, po, 10 mg/kg.
A short description of data set [25]: Half life in cynomolgus monkey at 1 mg/kg, iv. The following applies: in vivo.
Data set [26] in a line: Clearance in dog at 0.5 mg/kg, iv. As to conditions: in vivo.
The nature of data set [27]: in vivo. As to conditions: cynomolgus monkey, po, 10 mg/kg.
Data set [28] is described as follows: in vivo. As to conditions: dog, po, 1 mg/kg.
Data set [29] can be described thus: in vivo. As to conditions: dog, po, 10 mg/kg.
Data set [30] can be described thus: in vivo. As to conditions: cynomolgus monkey, po, 10 mg/kg. The source holds these as a separate data set.
Data set [31] in a line: in vivo. As to conditions: cynomolgus monkey, plasma, po, 10 mg/kg.

T1 sequence (P08684 whole entry): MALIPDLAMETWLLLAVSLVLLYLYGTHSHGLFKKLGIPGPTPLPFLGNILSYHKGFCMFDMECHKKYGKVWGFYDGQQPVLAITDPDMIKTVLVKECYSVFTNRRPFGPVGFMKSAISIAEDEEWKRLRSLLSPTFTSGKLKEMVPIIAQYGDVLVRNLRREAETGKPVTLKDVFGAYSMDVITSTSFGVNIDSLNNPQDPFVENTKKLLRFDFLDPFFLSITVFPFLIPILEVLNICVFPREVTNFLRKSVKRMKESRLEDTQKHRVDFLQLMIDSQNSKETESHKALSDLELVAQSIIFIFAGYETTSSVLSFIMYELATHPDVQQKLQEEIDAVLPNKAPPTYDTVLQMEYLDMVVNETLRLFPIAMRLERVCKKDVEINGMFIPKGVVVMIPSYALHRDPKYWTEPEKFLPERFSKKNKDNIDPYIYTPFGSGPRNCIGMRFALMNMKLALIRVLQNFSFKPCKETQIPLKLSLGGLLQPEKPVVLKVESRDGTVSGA
Sequence of Cytochrome P450 1A2 (P05177 whole entry): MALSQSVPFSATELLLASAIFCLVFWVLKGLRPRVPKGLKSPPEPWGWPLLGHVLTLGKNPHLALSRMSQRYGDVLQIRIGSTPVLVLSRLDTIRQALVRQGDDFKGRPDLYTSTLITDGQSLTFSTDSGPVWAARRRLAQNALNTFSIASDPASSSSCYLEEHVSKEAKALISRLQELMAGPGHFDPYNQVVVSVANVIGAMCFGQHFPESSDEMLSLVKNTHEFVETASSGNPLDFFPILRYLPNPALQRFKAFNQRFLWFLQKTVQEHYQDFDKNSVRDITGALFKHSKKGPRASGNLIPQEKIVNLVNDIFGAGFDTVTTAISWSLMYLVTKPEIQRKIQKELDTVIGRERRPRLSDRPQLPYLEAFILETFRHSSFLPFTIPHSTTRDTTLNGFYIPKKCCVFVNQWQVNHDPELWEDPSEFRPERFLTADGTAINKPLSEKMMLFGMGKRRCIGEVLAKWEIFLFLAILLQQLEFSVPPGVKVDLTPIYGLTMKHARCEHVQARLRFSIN
Sequence of Alpha-1B adrenergic receptor (P15823 whole entry): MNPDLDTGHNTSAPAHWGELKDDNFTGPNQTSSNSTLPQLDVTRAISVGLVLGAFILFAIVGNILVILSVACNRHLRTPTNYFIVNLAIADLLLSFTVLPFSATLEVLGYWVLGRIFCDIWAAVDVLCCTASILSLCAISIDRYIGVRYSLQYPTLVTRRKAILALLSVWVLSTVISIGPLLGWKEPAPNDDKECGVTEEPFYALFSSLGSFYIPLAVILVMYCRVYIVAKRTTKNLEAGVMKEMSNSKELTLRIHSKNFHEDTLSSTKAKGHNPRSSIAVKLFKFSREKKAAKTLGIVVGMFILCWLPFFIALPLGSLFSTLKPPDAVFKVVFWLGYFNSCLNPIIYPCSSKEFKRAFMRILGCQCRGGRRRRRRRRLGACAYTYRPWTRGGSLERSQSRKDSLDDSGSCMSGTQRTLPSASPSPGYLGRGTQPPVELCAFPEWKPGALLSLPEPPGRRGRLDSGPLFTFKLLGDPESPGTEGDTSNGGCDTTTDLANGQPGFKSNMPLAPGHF
Sequence of Voltage-gated inwardly rectifying potassium channel KCNH2 (Q12809 whole entry): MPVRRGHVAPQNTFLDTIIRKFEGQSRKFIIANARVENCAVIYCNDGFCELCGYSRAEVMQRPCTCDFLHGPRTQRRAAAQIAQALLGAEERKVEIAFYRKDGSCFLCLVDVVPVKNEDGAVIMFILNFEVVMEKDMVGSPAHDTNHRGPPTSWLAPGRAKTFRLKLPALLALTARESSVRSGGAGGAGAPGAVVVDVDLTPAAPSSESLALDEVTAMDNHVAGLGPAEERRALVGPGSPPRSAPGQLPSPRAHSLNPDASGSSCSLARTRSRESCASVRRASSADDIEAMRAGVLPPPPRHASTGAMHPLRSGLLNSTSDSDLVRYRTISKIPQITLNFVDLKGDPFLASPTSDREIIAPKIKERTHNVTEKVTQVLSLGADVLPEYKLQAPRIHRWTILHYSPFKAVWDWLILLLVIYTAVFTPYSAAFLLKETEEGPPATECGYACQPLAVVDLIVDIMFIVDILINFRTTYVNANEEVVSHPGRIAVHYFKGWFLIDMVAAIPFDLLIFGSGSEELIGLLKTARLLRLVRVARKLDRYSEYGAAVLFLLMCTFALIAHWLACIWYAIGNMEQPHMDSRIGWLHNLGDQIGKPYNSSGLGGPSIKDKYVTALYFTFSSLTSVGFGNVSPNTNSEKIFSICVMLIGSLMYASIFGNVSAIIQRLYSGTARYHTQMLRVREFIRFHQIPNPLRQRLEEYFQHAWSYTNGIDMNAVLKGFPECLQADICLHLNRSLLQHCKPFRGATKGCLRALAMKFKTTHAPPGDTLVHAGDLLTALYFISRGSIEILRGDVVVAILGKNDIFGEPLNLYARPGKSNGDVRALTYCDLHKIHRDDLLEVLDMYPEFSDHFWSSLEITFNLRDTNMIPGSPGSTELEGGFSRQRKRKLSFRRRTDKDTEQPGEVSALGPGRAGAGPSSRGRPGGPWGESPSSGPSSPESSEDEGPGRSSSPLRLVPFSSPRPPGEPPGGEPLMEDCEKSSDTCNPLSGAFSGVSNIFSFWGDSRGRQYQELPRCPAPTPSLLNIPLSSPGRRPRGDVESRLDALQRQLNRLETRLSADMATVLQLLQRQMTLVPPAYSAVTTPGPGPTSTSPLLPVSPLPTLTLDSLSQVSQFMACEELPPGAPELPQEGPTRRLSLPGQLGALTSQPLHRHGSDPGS
Sequence of Alpha-1A adrenergic receptor (P43140 whole entry): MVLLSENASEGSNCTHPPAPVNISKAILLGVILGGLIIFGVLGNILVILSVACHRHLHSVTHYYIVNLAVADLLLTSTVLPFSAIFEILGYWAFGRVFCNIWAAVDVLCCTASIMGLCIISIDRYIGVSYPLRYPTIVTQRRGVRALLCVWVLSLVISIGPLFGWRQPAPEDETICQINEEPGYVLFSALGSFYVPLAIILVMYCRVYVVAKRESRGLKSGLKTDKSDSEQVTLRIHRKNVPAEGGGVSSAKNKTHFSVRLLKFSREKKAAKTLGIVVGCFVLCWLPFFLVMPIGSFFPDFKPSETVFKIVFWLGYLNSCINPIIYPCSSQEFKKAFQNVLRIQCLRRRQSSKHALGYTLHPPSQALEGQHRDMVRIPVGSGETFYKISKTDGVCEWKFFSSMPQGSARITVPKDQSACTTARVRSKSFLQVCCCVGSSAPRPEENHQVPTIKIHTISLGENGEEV
Sequence of Cytochrome P450 2D6 (P10635 whole entry): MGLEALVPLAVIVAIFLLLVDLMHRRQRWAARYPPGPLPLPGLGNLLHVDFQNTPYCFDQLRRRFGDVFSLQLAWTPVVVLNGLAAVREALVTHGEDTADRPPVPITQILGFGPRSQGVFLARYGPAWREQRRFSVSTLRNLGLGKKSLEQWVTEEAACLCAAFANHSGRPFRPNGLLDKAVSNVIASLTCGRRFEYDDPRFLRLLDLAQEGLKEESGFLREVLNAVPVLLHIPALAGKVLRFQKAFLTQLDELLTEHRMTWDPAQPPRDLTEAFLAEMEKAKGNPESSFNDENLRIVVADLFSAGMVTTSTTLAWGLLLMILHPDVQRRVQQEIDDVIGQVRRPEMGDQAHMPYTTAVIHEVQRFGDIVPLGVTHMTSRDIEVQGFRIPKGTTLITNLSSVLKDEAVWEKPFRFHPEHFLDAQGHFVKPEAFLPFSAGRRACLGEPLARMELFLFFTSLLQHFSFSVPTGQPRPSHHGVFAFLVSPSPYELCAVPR
Sequence of 5-hydroxytryptamine receptor 6 (P50406 whole entry): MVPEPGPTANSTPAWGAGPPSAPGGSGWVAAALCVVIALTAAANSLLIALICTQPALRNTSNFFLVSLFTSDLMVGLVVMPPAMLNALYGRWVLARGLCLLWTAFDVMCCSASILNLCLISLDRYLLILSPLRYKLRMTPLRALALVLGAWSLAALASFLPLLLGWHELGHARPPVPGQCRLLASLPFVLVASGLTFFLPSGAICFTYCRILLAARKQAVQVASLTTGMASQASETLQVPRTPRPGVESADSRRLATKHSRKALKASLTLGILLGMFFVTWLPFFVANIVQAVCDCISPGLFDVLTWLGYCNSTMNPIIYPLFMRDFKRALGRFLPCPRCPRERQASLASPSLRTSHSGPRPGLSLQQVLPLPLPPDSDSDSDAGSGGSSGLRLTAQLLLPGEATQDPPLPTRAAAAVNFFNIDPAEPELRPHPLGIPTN
Sequence of Cytochrome P450 2C19 (P33261 whole entry): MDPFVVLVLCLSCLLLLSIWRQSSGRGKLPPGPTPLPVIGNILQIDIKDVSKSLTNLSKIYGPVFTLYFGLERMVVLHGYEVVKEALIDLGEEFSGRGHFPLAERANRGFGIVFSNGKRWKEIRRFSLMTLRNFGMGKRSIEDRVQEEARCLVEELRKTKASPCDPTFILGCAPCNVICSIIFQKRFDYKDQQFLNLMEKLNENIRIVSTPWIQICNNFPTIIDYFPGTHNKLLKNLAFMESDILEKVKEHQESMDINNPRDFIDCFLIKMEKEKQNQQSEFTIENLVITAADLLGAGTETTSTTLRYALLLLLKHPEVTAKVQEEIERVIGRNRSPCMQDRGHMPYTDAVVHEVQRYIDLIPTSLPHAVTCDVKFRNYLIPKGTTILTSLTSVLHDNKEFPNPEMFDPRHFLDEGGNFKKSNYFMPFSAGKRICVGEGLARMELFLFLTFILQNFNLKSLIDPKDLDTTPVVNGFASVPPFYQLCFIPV

Usually AUC(0-inf) stands for the area under the concentration-time curve extrapolated to infinity. The term solubility denotes how much of the substance goes into solution per volume. One may read the clearance as a measure of how efficiently the substance is removed, as volume per time. One may read the bioavailability as dose-corrected exposure relative to a reference, in per cent. A word on the Cmax: it is the peak of the concentration-time curve. For orientation: half-life means the time needed for the level to fall by half in the phase considered. In general, ED50 refers to the midpoint of the dose-response relation. Consider `CC(=O)Nc1cccc(CCN2CCN(c3cccc4nc(C)ccc34)CC2)c1.Cl.Cl`, for which the AUC(0-inf) in data set [1] is 893 ng·h/mL. Further, the solubility was above 10000 µg/mL in [2], above 10000 µg/mL in [4] and 5000 µg/mL in data set [9]. In addition, the clearance in [3] turned out to be 10 mL/min/kg. In [5], the Kp at 1 h was found to be 0.7. The compound also displayed a bioavailability in data set [6] of 51%. In data set [7], this compound returned a maximum concentration (Cmax) of 98 ng/mL. In data set [8], this compound gave a half-life of 4.6 h. In addition, the 50% effect level in the data set on Rattus norvegicus (ED50) was put at a dose of 0.09 mg/kg.

What is called IC50 is the midpoint of a concentration-inhibition curve. For orientation: Ki means the dissociation constant of the complex between target and ligand, obtained from inhibition or displacement. As usually defined, the fraction unbound is free concentration divided by total concentration. Turning to `Cc1ccc2c(N3CCN(CCc4cccc(N5CCNC5=O)c4)CC3)cccc2n1` [GSK163090], the IC50 is 60 µM on Cytochrome P450 2C9; 0.0251 µM in [10]; 21 µM against Cytochrome P450 3A4 [11]; 21 µM against Cytochrome P450 3A4 [12]; 67 µM on Cytochrome P450 3A4 [16]; 0.0251 µM in data set [17]. The IC50 at Cytochrome P450 1A2 stood at 96 µM; at Cytochrome P450 2C19, 76 µM; on Cytochrome P450 3A4 [21], 21 µM; at Cytochrome P450 2D6, 86 µM. The inhibition constant (Ki) in data set [13] is above 5.01 µM; in data set [14], 1.58 µM; in [20], 12.6 µM. Besides, the free fraction (fraction unbound) at 1 ug/mL in data set [15] is 0.041; in data set [18] it was 0.041; in data set [19], 0.045.

Take `Cc1ccc2c(N3CCN(CCc4cccc(NS(C)(=O)=O)c4)CC3)cccc2n1.Cl.Cl`: the AUC(0-inf) in data set [1] is 1450 ng·h/mL. Also, the results for the solubility in data set [2], in [4] and in data set [9] were above 10000 µg/mL, above 10000 µg/mL and 600 µg/mL, respectively. Moreover, the clearance in [3] is 7 mL/min/kg. Besides, the Kp at 1 h in data set [5] turned out to be 0.5. Further, in data set [6], the bioavailability amounted to 56%. The Cmax in data set [7] came out at 243 ng/mL. In data set [8], the half-life was 3.9 h. Moreover, in the data set on Rattus norvegicus, the ED50 turned out to be 1 mg/kg.

Take `Cc1ccc2c(N3CCN(CCc4cccc(N5CCNC5=O)c4)CC3)cccc2n1.Cl.Cl`: the clearance in data set [22] worked out at 25 mL/min/kg; in [26], 60 mL/min/kg; in data set [3], 11 mL/min/kg. Besides, the area under the curve AUC(0-inf) is 889 ng·h/mL in [1], 2550 ng·h/mL in the data set “in vivo [24]” and 4220 ng·h/mL in “in vivo [31]”. The half-life was 0.8 h in [23], 5.3 h in data set [25] and 3.2 h in data set [8]. Moreover, the solubility is above 10000 µg/mL in data set [2], above 10000 µg/mL in [4] and 500 µg/mL in data set [9]. For the same compound, the bioavailability in “in vivo [27]” turned out to be 63%; in “in vivo [28]” it was 6%; in data set [6], 58%. In addition, the maximum concentration (Cmax) in “in vivo [29]” is 1300 ng/mL; in the data set “in vivo [30]”, 1390 ng/mL; in data set [7] it was 122 ng/mL. In data set [5], the Kp at 1 h stood at 0.5. This compound gave an ED50 with Rattus norvegicus of 0.03 mg/kg.
